Reference: ChEMBL document CHEMBL1148487, “Chemical and functional identification and characterization of novel sulfated alpha-conotoxins from the cone snail Conus anemone” (J Med Chem, 2004)
Residues, ends and D or L forms follow the SMILES beside them.

Tests used:
[1] = Inhibition ratio of rat alpha 3 beta 2 nicotinic acetylcholine receptor (nAChR) to that of at alpha 7 nicotinic acetylcholine receptor (nAChR)
[2] = biological target: Neuronal acetylcholine receptor; alpha3/beta2 (Rattus norvegicus, UniProt P04757+P12390); assay: Inhibition of rat Nicotinic acetylcholine receptor alpha3-beta2 expressed in Xenopus Oocytes; assay type: cell-based
Sequence of Neuronal acetylcholine receptor; alpha3/beta2 (P04757 whole entry, the tested form may be a part): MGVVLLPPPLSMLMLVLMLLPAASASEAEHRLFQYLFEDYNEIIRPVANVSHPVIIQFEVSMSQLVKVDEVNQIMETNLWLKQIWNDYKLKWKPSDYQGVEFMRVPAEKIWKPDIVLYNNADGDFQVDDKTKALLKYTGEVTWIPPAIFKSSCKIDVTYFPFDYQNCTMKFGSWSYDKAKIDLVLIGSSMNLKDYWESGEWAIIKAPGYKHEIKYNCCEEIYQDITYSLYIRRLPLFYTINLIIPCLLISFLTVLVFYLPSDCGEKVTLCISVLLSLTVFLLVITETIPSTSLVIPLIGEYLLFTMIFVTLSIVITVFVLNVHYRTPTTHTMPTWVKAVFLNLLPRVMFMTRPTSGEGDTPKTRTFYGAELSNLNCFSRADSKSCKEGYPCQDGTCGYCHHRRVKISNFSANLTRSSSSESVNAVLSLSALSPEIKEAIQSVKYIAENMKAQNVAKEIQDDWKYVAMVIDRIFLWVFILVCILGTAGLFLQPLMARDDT
Sequence of Neuronal acetylcholine receptor; alpha3/beta2 (P12390 whole entry, the tested form may be a part): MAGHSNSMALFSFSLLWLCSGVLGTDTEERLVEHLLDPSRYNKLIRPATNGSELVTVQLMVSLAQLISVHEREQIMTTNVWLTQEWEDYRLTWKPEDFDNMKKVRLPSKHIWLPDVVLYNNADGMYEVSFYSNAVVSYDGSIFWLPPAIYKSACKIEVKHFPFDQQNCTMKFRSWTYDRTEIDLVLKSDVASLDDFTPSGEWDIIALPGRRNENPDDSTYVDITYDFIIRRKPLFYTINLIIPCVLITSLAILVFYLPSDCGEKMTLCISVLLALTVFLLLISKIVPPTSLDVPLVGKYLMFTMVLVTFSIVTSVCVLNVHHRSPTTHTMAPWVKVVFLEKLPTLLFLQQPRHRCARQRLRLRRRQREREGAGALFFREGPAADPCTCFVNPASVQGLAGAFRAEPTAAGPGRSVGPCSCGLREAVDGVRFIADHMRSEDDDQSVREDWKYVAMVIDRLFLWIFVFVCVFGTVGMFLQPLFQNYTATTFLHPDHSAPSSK
Outline: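 Rat nAChR subunit cRNAs (50 nL, 5–50 ng/µL) injected into Xenopus oocytes, kept at 19 °C in ND96 pH 7.4 with gentamycin; two-electrode voltage clamp at −70 mV, 2–10 days post-injection. Peptide added to static bath, 3–10 min before agonist; sub-1 nM also perfused 10–15 min. IC50 from fitted concentration–response curves with Hill slope.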

CC(C)C[C@@H](NC(=O)[C@@H](CO)NC(=O)[C@@H](CS)NC(=O)[C@@H](CS)NC(=O)CN)C(=O)N1CCC[C@H]1C(=O)N1CCC[C@H]1C(=O)N[C@@H](CS)C(=O)N[C@@H](C)C(=O)N[C@@H](C)C(=O)N[C@@H](CC(N)=O)C(=O)N[C@@H](CC(N)=O)C(=O)N1CCC[C@@H]1C(=O)N[C@@H](CC(=O)O)C(=O)N[C@@H](Cc1ccc(S)cc1)C(=O)N[C@@H](CS)C(N)=O
Ratio [1]: 0.04
IC50 [2]: 9.6 nM

CC(C)C[C@@H](NC(=O)[C@@H](CO)NC(=O)[C@@H](CS)NC(=O)[C@@H](CS)NC(=O)CN)C(=O)N1CCC[C@H]1C(=O)N1CCC[C@H]1C(=O)N[C@@H](CS)C(=O)N[C@@H](C)C(=O)N[C@@H](C)C(=O)N[C@@H](CC(N)=O)C(=O)N[C@@H](CC(N)=O)C(=O)N1CCC[C@@H]1C(=O)N[C@@H](CC(=O)O)C(=O)N[C@@H](Cc1ccc(O)cc1)C(=O)N[C@@H](CS)C(N)=O
Ratio [1]: 7.9
IC50 [2]: 99 nM

CC[C@H](C)[C@H](N)C(=O)N[C@@H](CCCN=C(N)N)C(=O)N[C@@H](CC(=O)O)C(=O)N[C@@H](CC(C(=O)O)C(=O)O)C(=O)N[C@@H](CS)C(=O)N[C@@H](CS)C(=O)N[C@@H](CO)C(=O)N[C@@H](CC(N)=O)C(=O)N1CCC[C@H]1C(=O)N[C@@H](C)C(=O)N[C@@H](CS)C(=O)N[C@@H](CCCN=C(N)N)C(=O)N[C@H](C(=O)N[C@@H](CC(N)=O)C(=O)N[C@@H](CC(N)=O)C(=O)N1C[C@H](O)C[C@H]1C(=O)N[C@@H](Cc1c[nH]cn1)C(=O)N[C@H](C(=O)N[C@@H](CS)C(N)=O)C(C)C)C(C)C (HELM PEPTIDE1{I.R.D.[O=C(O)C(C[C@H](N[*:1])C(=O)[*:2])C(=O)O].C.C.S.N.P.A.C.R.V.N.N.[Hyp].H.V.C.[am]}$$$$V2.0)
Ratio [1]: 0.2
IC50 [2]: 10 nM
